Data from ChEMBL document CHEMBL1133671, “Synthesis and SAR of new 5-phenyl-3-ureido-1,5-benzodiazepines as cholecystokinin-B receptor antagonists” (J Med Chem, 2000).

Legend:
[1] = molecular target: T1, Cholecystokinin receptor type A (Rattus norvegicus, UniProt P30551); test: In vitro inhibition of binding of [3H]pCCK-8 against Cholecystokinin type A receptor of rat pancreatic membranes; assay type: cell membranes, Membrane
T1 sequence (P30551 whole entry): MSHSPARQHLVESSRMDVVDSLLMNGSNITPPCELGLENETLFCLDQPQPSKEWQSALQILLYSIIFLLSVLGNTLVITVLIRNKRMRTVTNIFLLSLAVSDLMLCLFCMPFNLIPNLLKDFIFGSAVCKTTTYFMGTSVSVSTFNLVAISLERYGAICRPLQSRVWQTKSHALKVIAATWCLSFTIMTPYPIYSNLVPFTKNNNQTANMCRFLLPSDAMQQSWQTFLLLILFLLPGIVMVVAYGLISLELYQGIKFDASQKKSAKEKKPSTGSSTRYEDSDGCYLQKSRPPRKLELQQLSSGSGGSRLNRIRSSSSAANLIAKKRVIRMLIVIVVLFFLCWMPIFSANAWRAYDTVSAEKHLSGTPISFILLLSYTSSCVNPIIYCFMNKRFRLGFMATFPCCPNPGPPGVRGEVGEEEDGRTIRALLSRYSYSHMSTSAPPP
Method in brief: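 Radioligand displacement of [3H]CCK-8S from membranes: rat pancreas for the CCK-A receptor and guinea-pig cerebral cortex for the CCK-B receptor, using slightly modified published methods. Values are means of n experiments.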

Cavia porcellus = organism: Cavia porcellus; test: Selectivity factor between CCK-B and CCK-A receptors

Row | SMILES | Ki [1] [nM] | Ratio (Cavia porcellus)
1 | O=C(Nc1ccc(Br)cc1)NC1C(=O)N(CC23C[C@H]4C[C@@H](C2)C[C@@H](C3)C4)c2ccccc2N(c2ccccc2)C1=O (stereo partly drawn) | 3470 | 2460
2 | CC(C)(C)CCN1C(=O)C(NC(=O)Nc2cccc(C#N)c2)C(=O)N(c2ccccc2)c2ccccc21 (stereo not drawn) | 97.7 | 151
3 | CN(C)c1cccc(NC(=O)NC2C(=O)N(c3ccccc3)c3ccccc3N(C3[C@H]4C[C@@H]5C[C@@H](C[C@H]3C5)C4)C2=O)c1 (stereo partly drawn) | 141 | 60
4 | O=C(Nc1cccc(Cl)c1)NC1C(=O)N(c2ccccc2)c2ccccc2N(C2CC3CCC2C3)C1=O (stereo not drawn) | 47.9 | 28
5 | CSc1cccc(NC(=O)NC2C(=O)N(CCC34C[C@H]5C[C@@H](C3)C[C@@H](C4)C5)c3ccccc3N(c3ccccc3)C2=O)c1 (stereo partly drawn) | 251 | 4
6 | CC(=O)Nc1cccc(NC(=O)NC2C(=O)N(CC34C[C@H]5C[C@@H](C3)C[C@@H](C4)C5)c3ccccc3N(c3ccccc3)C2=O)c1 (stereo partly drawn) | 1510 | 591
7 | CN(C)c1cccc(NC(=O)NC2C(=O)N(c3ccccc3)c3ccccc3N(C3CC4CCC3C4)C2=O)c1 (stereo not drawn) | 44.7 | 40
8 | O=C(Nc1cccc(C2N=NN=N2)c1)NC1C(=O)N(c2ccccc2)c2ccccc2N(C2[C@H]3C[C@@H]4C[C@@H](C[C@H]2C4)C3)C1=O (stereo partly drawn) | 97.7 | 47
9 | CN(C)c1cccc(NC(=O)NC2C(=O)N(CCC34C[C@H]5C[C@@H](C3)C[C@@H](C4)C5)c3ccccc3N(c3ccccc3)C2=O)c1 (stereo partly drawn) | 295 | 22
10 | O=Cc1cccc(NC(=O)NC2C(=O)N(CC34C[C@H]5C[C@@H](C3)C[C@@H](C4)C5)c3ccccc3N(c3ccccc3)C2=O)c1 (stereo partly drawn) | 1120 | 1180
11 | CCOC(=O)c1cccc(NC(=O)NC2C(=O)N(CC34C[C@H]5C[C@@H](C3)C[C@@H](C4)C5)c3ccccc3N(c3ccccc3)C2=O)c1 (mixture of isomers) | 813 | 275
12 | CN(C)c1cccc(NC(=O)NC2C(=O)N(CC34C[C@H]5C[C@@H](C3)C[C@@H](C4)C5)c3ccccc3N(c3ccccc3)C2=O)c1 (mixture of isomers) | 447 | 398
13 | CC(C)Cn1nnc(-c2cccc(NC(=O)NC3C(=O)N(CCC(C)(C)C)c4ccccc4N(c4ccccc4)C3=O)c2)n1 (racemic) | 49 | 20
14 | O=C(Nc1ccccc1)NC1C(=O)N(CCC2CCCC2)c2ccccc2N(c2ccccc2F)C1=O (racemic) | 100 | 138
15 | O=C(Nc1cccc(C(=O)O)c1)NC1C(=O)N(CC23C[C@H]4C[C@@H](C2)C[C@@H](C3)C4)c2ccccc2N(c2ccccc2)C1=O (mixture of isomers) | 631 | 646
16 | CSc1cccc(NC(=O)NC2C(=O)N(CCC(C)C)c3ccccc3N(c3ccccc3F)C2=O)c1 (racemic) | 36.3 | 110
17 | O=C(Nc1cccc(Br)c1)NC1C(=O)N(CC23C[C@H]4C[C@@H](C2)C[C@@H](C3)C4)c2ccccc2N(c2ccccc2)C1=O (mixture of isomers) | 191 | –
18 | CC(C)(C)CCN1C(=O)C(NC(=O)Nc2cccc(OC(F)(F)F)c2)C(=O)N(c2ccccc2)c2ccccc21 (racemic) | 112 | 38
19 | O=C(Nc1ccccc1)NC1C(=O)N(c2ccccc2)c2ccccc2N(C2CC3CCC2C3)C1=O (racemic) | 251 | 162
20 | CSc1cccc(NC(=O)NC2C(=O)N(CCC(C)(C)C)c3ccccc3N(c3ccccc3)C2=O)c1 (racemic) | 7.41 | 15
21 | CCCCN1C(=O)C(NC(=O)Nc2ccccc2)C(=O)N(c2ccccc2)c2ccccc21 (racemic) | 550 | 89
22 | O=C(Nc1cccc([N+](=O)[O-])c1)NC1C(=O)N(CC23C[C@H]4C[C@@H](C2)C[C@@H](C3)C4)c2ccccc2N(c2ccccc2)C1=O (mixture of isomers) | 302 | 158
23 | CC(O)C(O)Nc1cccc(NC(=O)NC2C(=O)N(CC34C[C@H]5C[C@@H](C3)C[C@@H](C4)C5)c3ccccc3N(c3ccccc3)C2=O)c1 (mixture of isomers) | 631 | –
24 | O=C(Nc1cccc(C2N=NN=N2)c1)NC1C(=O)N(CCC2CCCC2)c2ccccc2N(c2ccccc2F)C1=O (racemic) | 120 | 468
25 | O=C(Nc1ccccc1)NC1C(=O)N(CCc2ccccc2)c2ccccc2N(c2ccccc2)C1=O (racemic) | 269 | 32
